Assay results taken from ChEMBL document CHEMBL4414574, “Structure-Based Discovery and Development of a Series of Potent and Selective Bromodomain and Extra-Terminal Protein Inhibitors” (J Med Chem, 2019).
Activity calls are given as the source filed them. No cut-off for these calls is given here.

Assays:
[1] = target: ATPase family AAA domain-containing protein 2B (Homo sapiens) (UniProt Q9ULI0); assay: Binding affinity to human partial length ATAD2B (Q955 to R1082 residues) expressed in Escherichia coli BL21 cells assessed as residual binding level at 1 uM measured after 1 hr by quantitative PCR based BROMOscan assay relative to control
ATPase family AAA domain-containing protein 2B (Homo sapiens), sequence (Q9ULI0 whole entry, the tested form may be a part): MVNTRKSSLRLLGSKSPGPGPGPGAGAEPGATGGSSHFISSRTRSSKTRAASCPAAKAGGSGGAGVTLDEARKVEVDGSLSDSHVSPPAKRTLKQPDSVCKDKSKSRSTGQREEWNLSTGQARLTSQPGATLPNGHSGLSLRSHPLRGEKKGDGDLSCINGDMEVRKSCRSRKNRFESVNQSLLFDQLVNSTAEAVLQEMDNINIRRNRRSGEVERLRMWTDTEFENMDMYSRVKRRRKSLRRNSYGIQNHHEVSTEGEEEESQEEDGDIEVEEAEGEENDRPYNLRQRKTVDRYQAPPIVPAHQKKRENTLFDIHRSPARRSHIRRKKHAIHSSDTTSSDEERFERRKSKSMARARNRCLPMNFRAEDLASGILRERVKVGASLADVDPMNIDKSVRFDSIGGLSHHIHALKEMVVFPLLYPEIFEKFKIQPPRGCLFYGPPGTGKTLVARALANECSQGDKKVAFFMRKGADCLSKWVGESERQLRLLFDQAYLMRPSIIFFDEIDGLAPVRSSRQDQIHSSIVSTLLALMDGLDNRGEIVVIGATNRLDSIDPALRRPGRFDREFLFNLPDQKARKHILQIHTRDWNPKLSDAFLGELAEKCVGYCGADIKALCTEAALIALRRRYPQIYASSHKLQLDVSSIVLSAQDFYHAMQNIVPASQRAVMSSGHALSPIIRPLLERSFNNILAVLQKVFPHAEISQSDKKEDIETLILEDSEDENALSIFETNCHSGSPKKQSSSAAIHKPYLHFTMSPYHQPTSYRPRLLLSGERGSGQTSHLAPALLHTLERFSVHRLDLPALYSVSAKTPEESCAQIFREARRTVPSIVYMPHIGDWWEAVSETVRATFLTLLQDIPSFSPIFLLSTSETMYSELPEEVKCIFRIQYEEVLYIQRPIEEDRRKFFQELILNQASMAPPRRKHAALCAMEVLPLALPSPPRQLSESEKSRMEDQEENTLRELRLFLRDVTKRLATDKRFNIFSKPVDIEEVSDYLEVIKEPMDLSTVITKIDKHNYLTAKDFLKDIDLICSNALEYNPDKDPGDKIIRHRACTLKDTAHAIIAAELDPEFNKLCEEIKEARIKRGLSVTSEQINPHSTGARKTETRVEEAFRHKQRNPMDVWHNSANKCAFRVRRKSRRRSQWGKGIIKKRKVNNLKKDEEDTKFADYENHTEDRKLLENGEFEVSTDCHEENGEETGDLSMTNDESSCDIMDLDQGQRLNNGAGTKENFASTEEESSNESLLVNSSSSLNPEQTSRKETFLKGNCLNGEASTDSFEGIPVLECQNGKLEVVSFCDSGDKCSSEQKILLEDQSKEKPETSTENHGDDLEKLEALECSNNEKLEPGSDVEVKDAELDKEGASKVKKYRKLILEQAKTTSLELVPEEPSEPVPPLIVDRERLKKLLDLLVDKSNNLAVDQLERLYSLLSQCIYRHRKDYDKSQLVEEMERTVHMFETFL
Outline: (§1)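 A BROMOScan competition-binding panel of 32 bromodomains was run at a single 1 μM compound concentration. Results are primary-screen 'Percent Control', where lower values indicate stronger binding.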

[2] = Drug uptake in plasma of Balb/c nude mouse xenografted with human MV4-11 cells at 10 to 50 mg/kg, po measured after 1 to 8 hrs; assay type: ADME, organism-based; conditions: in vivo
Outline: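 MV4-11 xenografts in BALB/c nude mice given oral compound; drug concentrations in plasma and tumor tissue measured at 1 h and 8 h after dosing.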

[3] = test system: NCI-H1299; assay: Antiproliferative activity against human NCI-H1299 cells after 72 hrs by CCK8 or SRB assay; assay type: functional, cell-based
[4] = target: Protein polybromo-1 (Homo sapiens) (UniProt Q86U86); assay: Binding affinity to human partial length PB1 bromodomain 5 (S645 to D766 residues) expressed in Escherichia coli BL21 cells assessed as residual binding level at 1 uM measured after 1 hr by quantitative PCR based BROMOscan assay relative to control
Outline: (§2)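 Bromodomain panel screen (32 bromodomains) run at 1 μM single concentration; primary binding reported as 'Percent Control', lower values meaning stronger interaction.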

[5] = test system: KG-1; assay: Antiproliferative activity against human KG1 cells after 72 hrs by CCK8 or SRB assay; assay type: functional, cell-based
[6] = AUC (0 to infinity) in dog plasma at 3 mg/kg, po; assay type: ADME, organism-based, Canis lupus familiaris; design: dose 3 mg/kg, route oral, time infinity
Outline: (§3)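 Compound was given orally or intravenously in 1% DMSO/0.5% HPMC vehicle. Concentrations in plasma, or in brain where stated, gave Tmax, Cmax, T1/2, AUC0-t and AUC0-inf.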

[7] = Half life in rat plasma at 10 mg/kg, po; assay type: ADME, organism-based
[8] = target: Bromodomain adjacent to zinc finger domain protein 2B (Homo sapiens) (UniProt Q9UIF8); assay: Binding affinity to human partial length BAZ2B (S2054 to S2168 residues) expressed in Escherichia coli BL21 cells assessed as residual binding level at 1 uM measured after 1 hr by quantitative PCR based BROMOscan assay relative to control; outline: as §1
[9] = target: Cytochrome P450 3A4 (Homo sapiens, UniProt P08684); assay: Time-dependent inhibition of CYP3A4 in human liver microsomes at 10 uM using midazolam or testosterone as substrate preincubated up to 30 mins followed by NADPH generating system addition and measured after 10 mins; assay type: ADME
Cytochrome P450 3A4, sequence (P08684 whole entry): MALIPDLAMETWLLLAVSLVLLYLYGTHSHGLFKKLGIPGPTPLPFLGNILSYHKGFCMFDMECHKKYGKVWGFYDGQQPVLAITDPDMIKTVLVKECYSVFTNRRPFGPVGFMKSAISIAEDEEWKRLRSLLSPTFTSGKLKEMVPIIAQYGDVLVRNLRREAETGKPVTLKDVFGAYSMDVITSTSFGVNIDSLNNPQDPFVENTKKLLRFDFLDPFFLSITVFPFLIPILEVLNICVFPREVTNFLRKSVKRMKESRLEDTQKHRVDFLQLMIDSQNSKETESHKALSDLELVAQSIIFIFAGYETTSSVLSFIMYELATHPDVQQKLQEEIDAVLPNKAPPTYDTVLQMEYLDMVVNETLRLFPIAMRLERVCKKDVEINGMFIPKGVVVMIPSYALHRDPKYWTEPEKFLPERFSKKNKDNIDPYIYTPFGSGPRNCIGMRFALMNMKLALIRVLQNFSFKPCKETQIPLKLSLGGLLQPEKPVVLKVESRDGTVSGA
Outline: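 Human liver microsomes 0.2 mg/mL, 100 mM phosphate pH 7.4, 10 μM test compound, preincubated 0, 5, 10 and 30 min at 37 °C; then NADPH plus probe cocktail (5 μM midazolam, 50 μM testosterone, 5 μM dextromethorphan, 10 μM diclofenac, 50 μM phenacetin, 50 μM S-(+)-mephenytoin) added; 10 min reaction; kobs in units of 10^-4/min.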

[10] = test system: MV4-11; assay: Induction of apoptosis in human MV4-11 cells assessed as reduction in BCL-2 mRNA expression after 24 hrs by real time qPCR analysis; assay type: functional, cell-based
[11] = Cmax in ICR mouse brain at 50 mg/kg, po administered via gavage measured after 0.25 to 24 hrs by UPLC/MS analysis; assay type: ADME, organism-based; design: dose 50 mg/kg, route oral
Outline: (§4)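 Male ICR mice dosed orally in 1% DMSO/0.5% HPMC vehicle; plasma or brain drug levels used to derive Tmax, Cmax, AUC0-t, AUC0-inf and T1/2.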

[12] = AUC (0 to t) in dog plasma at 1 mg/kg, iv; assay type: ADME, organism-based, Canis lupus familiaris; outline: as §3
[13] = target: Bromodomain-containing protein 2 (Homo sapiens) (UniProt P25440); assay: Binding affinity to human partial length BRD2 bromodomain 1 isoform 1 (K71 to N194 residues) expressed in Escherichia coli BL21 cells assessed as residual binding level at 1 uM measured after 1 hr by quantitative PCR based BROMOscan assay relative to control; outline: as §1
Bromodomain-containing protein 2 (Homo sapiens), sequence (P25440 whole entry, looked up, the tested form may be a part, canonical isoform): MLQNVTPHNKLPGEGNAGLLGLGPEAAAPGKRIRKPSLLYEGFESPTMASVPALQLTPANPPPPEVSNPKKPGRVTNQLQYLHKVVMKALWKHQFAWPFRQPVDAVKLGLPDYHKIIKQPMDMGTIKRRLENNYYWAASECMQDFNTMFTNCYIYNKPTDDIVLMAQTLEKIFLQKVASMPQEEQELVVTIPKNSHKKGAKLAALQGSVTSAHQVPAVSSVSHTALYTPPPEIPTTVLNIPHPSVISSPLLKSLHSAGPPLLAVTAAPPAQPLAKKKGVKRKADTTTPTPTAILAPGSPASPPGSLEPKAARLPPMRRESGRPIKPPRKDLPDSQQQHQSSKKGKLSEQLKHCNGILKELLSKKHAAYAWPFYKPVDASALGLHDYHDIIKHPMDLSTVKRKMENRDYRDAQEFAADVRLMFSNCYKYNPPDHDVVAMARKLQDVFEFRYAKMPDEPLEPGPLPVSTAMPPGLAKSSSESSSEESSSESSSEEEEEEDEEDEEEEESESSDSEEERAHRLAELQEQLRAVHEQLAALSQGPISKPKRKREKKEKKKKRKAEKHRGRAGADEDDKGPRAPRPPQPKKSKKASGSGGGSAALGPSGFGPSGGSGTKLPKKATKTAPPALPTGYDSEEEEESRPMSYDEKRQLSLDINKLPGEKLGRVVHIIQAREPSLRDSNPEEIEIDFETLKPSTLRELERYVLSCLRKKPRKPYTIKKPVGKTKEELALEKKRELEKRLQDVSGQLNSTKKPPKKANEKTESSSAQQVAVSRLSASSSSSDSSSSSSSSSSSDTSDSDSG

[14] = target: Bromodomain testis-specific protein (Homo sapiens) (UniProt Q58F21); assay: Binding affinity to human partial length BRDT bromodomain 2 (K250 to E382 residues) expressed in Escherichia coli BL21 cells assessed as residual binding level at 1 uM measured after 1 hr by quantitative PCR based BROMOscan assay relative to control; outline: as §1
[15] = target: Bromodomain-containing protein 2 (Homo sapiens) (UniProt P25440); assay: Binding affinity to human partial length BRD2 bromodomain 2 isoform 1 (E348 to D455 residues) expressed in Escherichia coli BL21 cells assessed as residual binding level at 1 uM measured after 1 hr by quantitative PCR based BROMOscan assay relative to control; outline: as §1
[16] = target: SWI/SNF-related matrix-associated actin-dependent regulator of chromatin subfamily A member 4 (Homo sapiens) (UniProt P51532); assay: Binding affinity to human partial length SMARCA4 (A1448 to S1575 residues) expressed in Escherichia coli BL21 cells assessed as residual binding level at 1 uM measured after 1 hr by quantitative PCR based BROMOscan assay relative to control; outline: as §2
[17] = Half life in ICR mouse plasma at 100 mg/kg, po administered via gavage measured after 0.25 to 24 hrs by UPLC/MS analysis; assay type: ADME, organism-based; outline: as §4
[18] = target: Bromodomain and WD repeat-containing protein 1 (Homo sapiens) (UniProt Q9NSI6); assay: Binding affinity to human partial length BRWD1 (A1310 to E1430 residues) expressed in Escherichia coli BL21 cells assessed as residual binding level at 1 uM measured after 1 hr by quantitative PCR based BROMOscan assay relative to control; outline: as §1
[19] = test system: MV4-11; assay: Induction of apoptosis in human MV4-11 cells assessed as increase in cleaved caspase-8 level after 24 hrs by Western blot analysis; assay type: functional, cell-based
Outline: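 MV4-11 cells exposed to test agent at the indicated doses for 24 h. Lysates immunoblotted for full-length and cleaved caspase-3, -7, -8 and -9, with GAPDH as the loading reference.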

[20] = Ratio of drug level in brain to plasma in rat; assay type: ADME
Outline: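 Rats dosed orally at 50 mg/kg in 1% DMSO/0.5% HPMC; drug measured in plasma and brain.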

[21] = test system: MV4-11; assay: Induction of apoptosis in human MV4-11 cells after 24 hrs by Annexin V staining based assay; assay type: functional, cell-based
[22] = Half life in rat liver microsomes; assay type: ADME, Microsome
[23] = target: Bromodomain-containing protein 3 (Homo sapiens) (UniProt Q15059); assay: Binding affinity to human partial length BRD3 bromodomain 2 (G306 to P416 residues) expressed in Escherichia coli BL21 cells assessed as residual binding level at 1 uM measured after 1 hr by quantitative PCR based BROMOscan assay relative to control; outline: as §1
Bromodomain-containing protein 3 (Homo sapiens), sequence (Q15059 2-726 limits assumed): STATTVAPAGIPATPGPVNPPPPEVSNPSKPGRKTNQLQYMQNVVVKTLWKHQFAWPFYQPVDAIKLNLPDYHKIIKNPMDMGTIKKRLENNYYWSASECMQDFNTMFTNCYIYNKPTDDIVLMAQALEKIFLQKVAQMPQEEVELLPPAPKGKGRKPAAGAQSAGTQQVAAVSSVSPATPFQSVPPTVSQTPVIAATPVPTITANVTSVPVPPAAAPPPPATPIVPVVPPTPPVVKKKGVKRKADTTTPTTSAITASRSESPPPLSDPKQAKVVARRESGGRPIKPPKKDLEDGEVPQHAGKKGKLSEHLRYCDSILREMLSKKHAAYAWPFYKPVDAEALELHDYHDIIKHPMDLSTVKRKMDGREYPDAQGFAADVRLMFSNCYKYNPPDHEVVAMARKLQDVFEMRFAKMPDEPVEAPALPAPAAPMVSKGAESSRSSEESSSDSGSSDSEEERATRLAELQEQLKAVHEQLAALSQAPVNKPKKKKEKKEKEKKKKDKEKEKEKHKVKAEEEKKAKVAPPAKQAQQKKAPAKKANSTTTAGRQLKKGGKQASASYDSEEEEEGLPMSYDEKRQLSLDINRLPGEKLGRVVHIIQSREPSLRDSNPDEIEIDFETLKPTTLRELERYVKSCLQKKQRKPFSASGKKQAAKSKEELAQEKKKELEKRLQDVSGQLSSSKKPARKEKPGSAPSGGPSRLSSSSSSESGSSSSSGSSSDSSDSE

[24] = target: Histone acetyltransferase p300 (Homo sapiens) (UniProt Q09472); assay: Binding affinity to human partial length EP300 (A1040 to G1161 residues) expressed in Escherichia coli BL21 cells assessed as residual binding level at 1 uM measured after 1 hr by quantitative PCR based BROMOscan assay relative to control; outline: as §1
[25] = AUC (0 to infinity) in ICR mouse brain at 50 mg/kg, po administered via gavage measured after 0.25 to 24 hrs by UPLC/MS analysis; assay type: ADME, organism-based; design: dose 50 mg/kg, route oral, time infinity
Outline: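 Male ICR mice were dosed orally in 1% DMSO/0.5% HPMC vehicle. Plasma (and brain, where stated) concentrations gave Tmax, Cmax, T1/2, AUC0-t and AUC0-inf.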

SMILES: Cc1ccc(-n2nc(C(=O)N3C[C@@H](C)N[C@@H](C)C3)nc2-c2ccc3c(c2)N(C2CCCC2)[C@H](C)C(=O)N3C)cc1
- Activity [1]: 70 to 100%
- Drug uptake [2]: Active
- Activity [3]: Active
- Activity [4]: 70 to 100%
- Activity [5]: Active
- AUC(0-inf) [6]: 798 ng·h/mL
- half-life [7]: 300 min
- Activity [8]: 70 to 100%
- TDI [9]: 8 ×10⁻⁴ /min
- Activity [10]: Active
- Cmax [11]: 377 ng/mL
- AUC(0-t) [12]: 726 ng·h/mL
- Activity [13]: < 5%
- Activity [14]: < 5%
- Activity [15]: < 5%
- Activity [16]: 70 to 100%
- half-life [17]: 264 min
- Activity [18]: 70 to 100%
- Activity [19]: Dose-dependent effect
- BPR [20]: 8.7%
- Activity [21]: Dose-dependent effect
- half-life [22]: 49 min
- Activity [23]: < 5%
- Activity [24]: 20 to 50%
- AUC(0-inf) [25]: 2340 ng·h/mL
